# Test results: ChEMBL document CHEMBL4346700, “Structure-based modification of carbonyl-diphenylpyrimidines (Car-DPPYs) as a novel focal adhesion kinase (FAK) inhibitor against various stubborn cancer cells” (Eur J Med Chem, 2019)
# Calls of active or inactive are those of the source. The rule behind the calls is not given here.
# Columns and labels:
# NCI-H1975 = assay: Antiproliferative activity against human NCI-H1975 cells assessed as reduction in cell growth incubated for 72 hrs by MTT assay; details: NCI-H1975, 72 h
# L02 = assay: Cytotoxicity against human L02 cells assessed as reduction in cell growth incubated for 72 hrs by MTT assay; details: L02, 72 h
# ASPC1 [1] = assay: Antiproliferative activity against human AsPC1 cells assessed as reduction in cell growth incubated for 72 hrs by MTT assay; details: ASPC1, 72 h
# NCI/ADR-RES = assay: Antiproliferative activity against human MCF7/ADR cells assessed as reduction in cell growth incubated for 72 hrs by MTT assay
# PANC-1 = assay: Antiproliferative activity against human PANC1 cells assessed as reduction in cell growth incubated for 72 hrs by MTT assay; details: PANC-1, 72 h
# [2] = Cytotoxicity against human HPDEC cells assessed as reduction in cell growth incubated for 72 hrs by MTT assay
# BXPC-3 = assay: Antiproliferative activity against human BxPC3 cells assessed as reduction in cell growth incubated for 72 hrs by MTT assay; details: BXPC-3, 72 h
# ASPC1 [3] = assay: Induction of apoptosis in human AsPC1 cells assessed as nuclear fragmentation incubated for 72 hrs by acridine orange/ethidium bromide dye based fluorescent inverted microscopy; assay type: functional, cell-based
# Outline: (§1)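 AsPC-1 cells (about 2×10⁵ per well) were incubated 12 h, then treated with inhibitor at 150–600 nM for 72 h. Cells were washed twice with PBS and stained with AO/EB (1.0 µg/mL each in PBS). Apoptotic, necrotic and live cells were scored and counted under a fluorescent inverted microscope at 100×.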
# ASPC1 [4] = assay: Antitumor activity against human AsPC1 cells xenografted in BALB/cJNju-Foxn1nu/Nju mouse assessed as inhibition of tumor growth at 60 mg/kg, po for 7 days; assay type: functional; details: 168 h, read-out: TGI
# Outline: (§2)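 Nude mice were injected subcutaneously in the right axilla with 3×10⁶ AsPC-1 cells in 0.1 mL PBS. Three days later they were randomized into three groups and given compound orally once daily for 7 days, with controls receiving oral 25% PEG-400. Tumor volume was calculated as A×B²/2, and tumor weight was recorded; n = 3.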
# ASPC1 [5] = assay: Induction of apoptosis in human AsPC1 cells assessed as membrane blebbing incubated for 72 hrs by acridine orange/ethidium bromide dye based fluorescent inverted microscopy; assay type: functional, cell-based; outline: as §1
# ASPC1 [6] = assay: Effect on total MEK protein level in human AsPC1 cells at 10 to 100 nM incubated for 72 hrs by immunoblotting analysis; assay type: cell-based; details: aspc1, 72 h, 0.1 µM
# Outline: (§3)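 AsPC-1 cells were treated at 10–100 nM for 72 h and lysed. Lysates were cleared at 14,000 g for 15 min at 4 °C, and 50 µg protein was run on 8–12% SDS-PAGE and transferred to PVDF. Membranes were blocked 2 h in 5% skim milk, probed overnight at 4 °C with primary antibodies (FAK, p-FAK, MEK1, p-MEK1, ERK1/2, p-ERK1/2, β-actin) and detected by ECL.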
# ASPC1 [7] = details: Homo sapiens, 125 to 1000 nM
# ASPC1 [8] = assay: Effect on total ERK protein level in human AsPC1 cells at 10 to 100 nM incubated for 72 hrs by immunoblotting analysis; assay type: cell-based; details: aspc1, 72 h, 0.1 µM; outline: as §3
# ASPC1 [9] = assay: Antitumor activity against human AsPC1 cells xenografted in BALB/cJNju-Foxn1nu/Nju mouse assessed as inhibition of tumor growth at 30 mg/kg, po for 7 days; assay type: functional; details: 168 h, read-out: TGI; outline: as §2
# ASPC1 [10] = assay: Induction of apoptosis in human AsPC1 cells assessed as apoptotic bodies incubated for 72 hrs by acridine orange/ethidium bromide dye based fluorescent inverted microscopy; assay type: functional, cell-based; outline: as §1
# ASPC1 [11] = assay: Induction of apoptosis in human AsPC1 cells assessed as nuclear condensation incubated for 72 hrs by acridine orange/ethidium bromide dye based fluorescent inverted microscopy; assay type: functional, cell-based; outline: as §1
# [12] = target: Focal adhesion kinase 1 (Homo sapiens) (UniProt Q05397); assay: Inhibition of FAK in human AsPC1 cells assessed as reduction in autophosphorylation at 100 nM incubated for 72 hrs by immunoblotting analysis; assay type: cell-based; outline: as §3
# Sequence of Focal adhesion kinase 1 (Homo sapiens) (Q05397 2-1052 limits assumed): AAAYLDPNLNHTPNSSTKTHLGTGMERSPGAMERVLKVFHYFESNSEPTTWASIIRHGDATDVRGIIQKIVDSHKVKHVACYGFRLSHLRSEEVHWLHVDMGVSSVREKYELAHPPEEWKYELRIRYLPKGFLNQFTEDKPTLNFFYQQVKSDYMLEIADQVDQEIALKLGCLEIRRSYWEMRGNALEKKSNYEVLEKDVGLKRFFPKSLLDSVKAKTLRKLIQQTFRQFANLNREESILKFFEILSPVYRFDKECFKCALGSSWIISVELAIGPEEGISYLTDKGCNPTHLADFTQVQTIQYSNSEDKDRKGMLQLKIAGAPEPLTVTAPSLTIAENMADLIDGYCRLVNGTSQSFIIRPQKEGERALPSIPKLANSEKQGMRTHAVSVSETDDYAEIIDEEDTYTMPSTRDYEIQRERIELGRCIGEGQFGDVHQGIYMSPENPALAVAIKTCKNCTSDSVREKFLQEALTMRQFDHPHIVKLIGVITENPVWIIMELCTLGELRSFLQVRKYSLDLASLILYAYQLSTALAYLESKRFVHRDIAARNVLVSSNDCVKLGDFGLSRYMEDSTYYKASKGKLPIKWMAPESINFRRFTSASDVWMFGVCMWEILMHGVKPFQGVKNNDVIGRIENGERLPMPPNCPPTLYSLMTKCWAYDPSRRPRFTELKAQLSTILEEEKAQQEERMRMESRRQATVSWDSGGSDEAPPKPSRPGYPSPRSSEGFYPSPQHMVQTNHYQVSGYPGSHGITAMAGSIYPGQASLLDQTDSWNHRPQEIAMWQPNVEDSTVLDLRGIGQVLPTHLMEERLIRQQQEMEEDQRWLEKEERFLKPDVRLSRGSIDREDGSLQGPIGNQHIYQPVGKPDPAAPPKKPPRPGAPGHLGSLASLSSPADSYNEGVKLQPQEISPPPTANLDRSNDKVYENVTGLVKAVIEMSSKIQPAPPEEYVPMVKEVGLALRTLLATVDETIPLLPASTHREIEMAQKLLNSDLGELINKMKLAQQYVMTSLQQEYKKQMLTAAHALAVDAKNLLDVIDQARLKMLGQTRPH
Structure (SMILES),IC50 (NCI-H1975),IC50 (L02),IC50 (ASPC1 [1]),IC50 (NCI/ADR-RES),IC50 (PANC-1),IC50 [2],IC50 (BXPC-3),Activity (ASPC1 [3]),inhibition in vivo at 60 mg/kg (ASPC1 [4]),Activity (ASPC1 [5]),Activity (ASPC1 [6]),inhibition (ASPC1 [7]),Activity (ASPC1 [8]),inhibition in vivo at 30 mg/kg (ASPC1 [9]),Activity (ASPC1 [10]),Activity (ASPC1 [11]),inhibition [12]
CNC(=O)c1ccccc1Nc1nc(Nc2ccc(SCC(=O)N3CCOCC3)cc2)ncc1Cl,413 nM,4330 nM,1220 nM,1820 nM,5.51 µM,1.99 µM,2.89 µM,,,,,,,,,,
CNC(=O)c1ccccc1Nc1nc(Nc2ccc(CC(=O)N3CCOCC3)cc2)ncc1Cl,1170 nM,3700 nM,105 nM,590 nM,4.12 µM,6.62 µM,0.09 µM,Active,67%,Active,Non-Toxic,Active,Non-Toxic,87%,Active,Active,
CNC(=O)c1ccccc1Nc1nc(Nc2ccc(OC(C)C(=O)N3CCOCC3)cc2)ncc1Cl (configuration not stated),495 nM,821 nM,2870 nM,1440 nM,1.54 µM,1.04 µM,5.34 µM,,,,,,,,,,
CNC(=O)c1ccccc1Nc1nc(Nc2ccc(N3CCOCC3)cc2OC)ncc1Cl,> 2000 nM,,,> 5000 nM,> 10 µM,11.4 µM,> 10 µM,,,,,,,,,,100%
CCC(Oc1ccc(Nc2ncc(Cl)c(Nc3ccccc3C(=O)NC)n2)cc1)C(=O)N1CCOCC1 (configuration not stated),444 nM,674 nM,2600 nM,2100 nM,0.75 µM,2.17 µM,8.73 µM,,,,,,,,,,
O=C(NC1CC1)c1ccccc1Nc1nc(Nc2ccc(OCC(=O)N3CCOCC3)cc2)ncc1Cl,514 nM,910 nM,> 10000 nM,> 5000 nM,> 10 µM,16.7 µM,> 10 µM,,,,,,,,,,
CNC(=O)c1ccccc1Nc1nc(Nc2ccc(OCC(=O)N3CCOCC3)cc2)ncc1Cl,160 nM,594 nM,1750 nM,2930 nM,> 10 µM,4.79 µM,5.99 µM,,,,,,,,,,
